Experimental data reported in ChEMBL document CHEMBL1133630, “Chemical synthesis and pharmacology of 6- and 7-hydroxylated 2-carbomethoxy-3-(p-tolyl)tropanes: antagonism of cocaine's locomotor stimulant effects” (J Med Chem, 2000).

Legend:
Rattus norvegicus [1] = species: Rattus norvegicus; assay: To inhibit high affinity uptake of [3H]NE into nerve endings (synaptosomes) prepared from various regions of the rat brain.; format: functional
How it was run: (§1)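 Radiolabelled monoamine uptake inhibition. Six drug concentrations, each in triplicate, chosen from preliminary screens to bracket the approximate IC50.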

[2] = target: T1, Sodium-dependent dopamine transporter (Rattus norvegicus, UniProt P23977); assay: Inhibition of [3H]mazindol binding to dopamine transporter of rat striatal membranes.; format: cell membranes, Membrane
T1 sequence (P23977 whole entry): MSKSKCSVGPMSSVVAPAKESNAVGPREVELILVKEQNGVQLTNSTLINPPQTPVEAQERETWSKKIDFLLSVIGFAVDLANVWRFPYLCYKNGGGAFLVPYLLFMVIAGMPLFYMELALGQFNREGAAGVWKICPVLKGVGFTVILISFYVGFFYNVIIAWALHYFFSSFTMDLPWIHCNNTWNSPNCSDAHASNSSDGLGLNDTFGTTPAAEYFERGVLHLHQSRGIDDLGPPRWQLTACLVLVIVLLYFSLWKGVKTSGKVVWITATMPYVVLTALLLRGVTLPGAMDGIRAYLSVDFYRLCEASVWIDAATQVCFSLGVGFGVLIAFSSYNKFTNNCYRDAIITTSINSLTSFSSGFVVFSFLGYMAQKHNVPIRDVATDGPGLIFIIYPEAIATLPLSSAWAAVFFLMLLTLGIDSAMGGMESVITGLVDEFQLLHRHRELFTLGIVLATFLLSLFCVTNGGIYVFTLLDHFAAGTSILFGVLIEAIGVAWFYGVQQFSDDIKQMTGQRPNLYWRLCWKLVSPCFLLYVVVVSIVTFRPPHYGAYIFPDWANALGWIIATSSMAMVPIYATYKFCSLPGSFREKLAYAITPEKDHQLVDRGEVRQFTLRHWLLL

Rattus norvegicus [3] = species: Rattus norvegicus; assay: To inhibit high affinity uptake of [3H]dopamine (DA) into nerve endings (synaptosomes) prepared from various regions of the rat brain.; format: functional; how it was run: as §1
Rattus norvegicus [4] = species: Rattus norvegicus; assay: To inhibit high affinity uptake of [3H]5-HT into nerve endings (synaptosomes) prepared from various regions of the rat brain.; format: functional; how it was run: as §1
[5] = target: T1, Sodium-dependent dopamine transporter; assay: Inhibition of high affinity uptake of [3H]dopamine into nerve endings (synaptosomes) prepared from various regions of the rat brain.; format: subcellular; how it was run: as §1

COC(=O)[C@H]1C2[C@H](O)C[C@H](C[C@H]1c1ccc(C)cc1)N2C
Ki (Rattus norvegicus [1]): 60.9 nM | Ki [2]: 135 nM

Cc1ccc(C2C[C@H]3CC4OC(=O)C2C4N3C)cc1 (stereo partly drawn)
Ki (Rattus norvegicus [3]): 25000 nM

COC(=O)[C@@H]1C2CC[C@H](C[C@@H]1c1ccccc1)N2C
Ki (Rattus norvegicus [1]): 37.2 nM | Ki (Rattus norvegicus [4]): 173 nM | Ki [2]: 89.4 nM

COC(=O)[C@H]1C2[C@@H](O)C[C@H](C[C@H]1c1ccc(C)cc1)N2C (stereo in doubt; 19b)
Ki [5]: 676 nM | Ki [2]: 540 nM

COC(=O)[C@@H]1C2C(O)C[C@H](C[C@@H]1c1ccc(C)cc1)N2C (stereo partly drawn)
Ki (Rattus norvegicus [1]): 44.7 nM | Ki [5]: 39.2 nM | Ki (Rattus norvegicus [4]): 581 nM | Ki [2]: 25.2 nM

COC(=O)[C@H]1C2C(O)C[C@H](C[C@@H]1c1ccc(C)cc1)N2C (stereo partly drawn)
Ki (Rattus norvegicus [1]): 1000 nM | Ki [5]: 5600 nM | Ki (Rattus norvegicus [4]): 3000 nM | Ki [2]: 2900 nM

COC(=O)[C@H]1[C@@H](OC(=O)c2ccccc2)C[C@@H]2CC[C@H]1N2C [COCAINE]
Ki (Rattus norvegicus [1]): 108 nM | Ki (Rattus norvegicus [4]): 155 nM

COC(=O)[C@@H]1C2C[C@H](O)[C@H](C[C@@H]1c1ccc(C)cc1)N2C
Ki (Rattus norvegicus [1]): 154 nM | Ki (Rattus norvegicus [4]): 6700 nM

COC(=O)[C@H]1C2[C@@H](O)C[C@H](C[C@H]1c1ccc(C)cc1)N2C (stereo in doubt; 14b)
Ki (Rattus norvegicus [1]): 300 nM | Ki [5]: 2900 nM | Ki (Rattus norvegicus [4]): > 100000 nM | Ki [2]: 1400 nM

CCCC1C2CC[C@H](C[C@@H]1c1ccc(C)cc1)N2C (stereo partly drawn)
Ki (Rattus norvegicus [1]): 6.3 nM | Ki [5]: 51.8 nM | Ki (Rattus norvegicus [4]): 80.2 nM | Ki [2]: 21 nM
